The source made the active and inactive calls. No cut-off for these calls is given here.
Columns and labels:
[1] = Cytotoxicity against human GIN8 cells derived from invasive region of GBM patient assessed as reduction in cell viability measured after 48 hrs by Prestoblue assay; type: functional, cell-based
In short: (§1)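 Compounds diluted in DMEM containing 10% FBS and applied for 48 h. Viability read by PrestoBlue. IC50 calculated from three independent experiments, mean ± SE. Two-way ANOVA with Dunnett's multiple comparisons test.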

[2] = Cytotoxicity against human GIN28 cells derived from invasive region of GBM patient assessed as reduction in cell viability measured after 48 hrs by Prestoblue assay; type: functional, cell-based; in short: as §1
[3] = Cytotoxicity against human GCE28 cells derived from central tumor core of GBM patient assessed as reduction in cell viability measured after 48 hrs by Prestoblue assay; type: functional, cell-based; in short: as §1
Homo sapiens [4] = species on record: Homo sapiens; assay: Induction of apoptosis in human GIN8 cells assessed as increase in caspase 3/7 activation at 12.5 uM measured after 48 hrs by CellEvent caspase 3/7 probe based fluorescence analysis; type: functional, cell-based
In short: (§2)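 Cells exposed 48 h to compounds diluted in 10% FBS DMEM. Activated caspase-3/7 detected with the CellEvent probe. Staurosporine 10.0 μM served as reference inducer. Mean ± SEM (n = 3). Two-way ANOVA with Dunnett's test.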

Homo sapiens [5] = species on record: Homo sapiens; assay: Induction of apoptosis in human GIN28 cells assessed as increase in caspase 3/7 activation at 12.5 uM measured after 48 hrs by CellEvent caspase 3/7 probe based fluorescence analysis; type: functional, cell-based; in short: as §2
Homo sapiens [6] = species on record: Homo sapiens; assay: Induction of apoptosis in human GCE28 cells assessed as increase in caspase 3/7 activation at 12.5 uM measured after 48 hrs by CellEvent caspase 3/7 probe based fluorescence analysis; type: functional, cell-based; in short: as §2
Homo sapiens [7] = species on record: Homo sapiens; assay: Induction of apoptotic death in human GIN8 cells assessed as […] at 12.5 uM measured after 48 hrs by Hoechst 33342/propidium iodide staining based fluorescence microscopy analysis; type: functional, cell-based
In short: (§3)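 Cells dosed 48 h with 12.5 μM inhibitor, with 70% ethanol or DMEM (negative) as controls. Nuclei then double-stained with Hoechst 33342 and propidium iodide and examined by fluorescence microscopy.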

Homo sapiens [8] = species on record: Homo sapiens; assay: Induction of apoptotic death in human GIN8 cells assessed as nuclear fragmentation at 12.5 uM measured after 48 hrs by Hoechst 33342/propidium iodide staining based fluorescence microscopy analysis; type: functional, cell-based; in short: as §3
Homo sapiens [9] = species on record: Homo sapiens; assay: Induction of apoptotic death in human GIN8 cells assessed as presence of apoptotic bodies at 12.5 uM measured after 48 hrs by Hoechst 33342/propidium iodide staining based fluorescence microscopy analysis; type: functional, cell-based; in short: as §3
Homo sapiens [10] = species on record: Homo sapiens; assay: Induction of apoptotic death in human GIN28 cells assessed as […] at 12.5 uM measured after 48 hrs by Hoechst 33342/propidium iodide staining based fluorescence microscopy analysis; type: functional, cell-based; in short: as §3
Homo sapiens [11] = species on record: Homo sapiens; assay: Induction of apoptotic death in human GIN28 cells assessed as nuclear fragmentation at 12.5 uM measured after 48 hrs by Hoechst 33342/propidium iodide staining based fluorescence microscopy analysis; type: functional, cell-based; in short: as §3
Homo sapiens [12] = species on record: Homo sapiens; assay: Induction of apoptotic death in human GIN28 cells assessed as presence of apoptotic bodies at 12.5 uM measured after 48 hrs by Hoechst 33342/propidium iodide staining based fluorescence microscopy analysis; type: functional, cell-based; in short: as §3
Homo sapiens [13] = species on record: Homo sapiens; assay: Induction of apoptotic death in human GCE28 cells assessed as […] at 12.5 uM measured after 48 hrs by Hoechst 33342/propidium iodide staining based fluorescence microscopy analysis; type: functional, cell-based; in short: as §3
Homo sapiens [14] = species on record: Homo sapiens; assay: Induction of apoptotic death in human GCE28 cells assessed as nuclear fragmentation at 12.5 uM measured after 48 hrs by Hoechst 33342/propidium iodide staining based fluorescence microscopy analysis; type: functional, cell-based; in short: as §3
Homo sapiens [15] = species on record: Homo sapiens; assay: Induction of apoptotic death in human GCE28 cells assessed as presence of apoptotic bodies at 12.5 uM measured after 48 hrs by Hoechst 33342/propidium iodide staining based fluorescence microscopy analysis; type: functional, cell-based; in short: as §3
Homo sapiens [16] = species on record: Homo sapiens; assay: Induction of necrosis in human GIN8 cells assessed as induction of nuclear membrane permeability at 12.5 uM measured after 48 hrs by Hoechst 33342/propidium iodide staining based fluorescence microscopy analysis; type: functional, cell-based; in short: as §3
Homo sapiens [17] = species on record: Homo sapiens; assay: Induction of necrosis in human GIN28 cells assessed as induction of nuclear membrane permeability at 12.5 uM measured after 48 hrs by Hoechst 33342/propidium iodide staining based fluorescence microscopy analysis; type: functional, cell-based; in short: as §3
Homo sapiens [18] = species on record: Homo sapiens; assay: Induction of necrosis in human GCE28 cells assessed as induction of nuclear membrane permeability at 12.5 uM measured after 48 hrs by Hoechst 33342/propidium iodide staining based fluorescence microscopy analysis; type: functional, cell-based; in short: as §3
[19] = Synergistic cytotoxicity against human GIN8 cells assessed as combination index measured after 48 hrs in presence of 3-(4-chlorophenyl)-1-(2-chloro-2-phenylethyl)pyrazolo[3,4-d]pyrimidin-4-amine by Chou-Talalay assay; type: functional
In short: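 Two kinase inhibitors were combined at a 1:1 molar ratio, diluted in DMEM with 10% FBS, and incubated with the GBM cells for 48 h. Viability was read by PrestoBlue. Combination index values were calculated from three independent IC50 experiments (n = 3) and are reported as mean ± SD.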

[20] = Synergistic cytotoxicity against human GIN28 cells assessed as combination index measured after 48 hrs in presence of 3-(4-chlorophenyl)-1-(2-chloro-2-phenylethyl)pyrazolo[3,4-d]pyrimidin-4-amine by Chou-Talalay assay; type: functional
In short: (§4)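 Each drug pair dosed at a 1:1 molar ratio on the GBM lines and incubated 48 h. CI computed from three independent IC50 experiments (n = 3), reported as mean ± SD.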

[21] = Synergistic cytotoxicity against human GCE28 cells assessed as combination index measured after 48 hrs in presence of 3-(4-chlorophenyl)-1-(2-chloro-2-phenylethyl)pyrazolo[3,4-d]pyrimidin-4-amine by Chou-Talalay assay; type: functional; in short: as §4
[22] = Additive cytotoxicity against human GIN8 cells assessed as combination index measured after 48 hrs in presence of 2-[[4-(2-phenylethylamino)-1-[styryl]pyrazolo[3,4-d]pyrimidin-6-yl]amino]ethanol by Chou-Talalay assay; type: functional; in short: as §4
[23] = Additive cytotoxicity against human GIN28 cells assessed as combination index measured after 48 hrs in presence of 2-[[4-(2-phenylethylamino)-1-[styryl]pyrazolo[3,4-d]pyrimidin-6-yl]amino]ethanol by Chou-Talalay assay; type: functional; in short: as §4
[24] = Additive cytotoxicity against human GCE28 cells assessed as combination index measured after 48 hrs in presence of 2-[[4-(2-phenylethylamino)-1-[styryl]pyrazolo[3,4-d]pyrimidin-6-yl]amino]ethanol by Chou-Talalay assay; type: functional; in short: as §4
Homo sapiens [25] = species on record: Homo sapiens; assay: Cytotoxicity against human GIN8 cells assessed as cell viability at 5 ug/ml measured after 48 hrs using compound suspended in PBS by Prestoblue assay; type: functional, cell-based
In short: (§5)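 Inhibitor either dissolved in DMSO, inkjet-printed into polymer, or suspended in PBS, then diluted in DMEM. Polymer-alone and untreated controls included. Viability read by PrestoBlue after 48 h, mean ± SD.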

Homo sapiens [26] = species on record: Homo sapiens; assay: Cytotoxicity against human GIN28 cells assessed as cell viability at 5 ug/ml measured after 48 hrs using compound suspended in PBS by Prestoblue assay; type: functional, cell-based; in short: as §5
Homo sapiens [27] = species on record: Homo sapiens; assay: Cytotoxicity against human GCE28 cells assessed as cell viability at 5 ug/ml measured after 48 hrs using compound suspended in PBS by Prestoblue assay; type: functional, cell-based; in short: as §5
Homo sapiens [28] = species on record: Homo sapiens; assay: Cytotoxicity against human GIN8 cells assessed as reduction in cell viability at 5 ug/ml measured after 48 hrs using compound dissolved in DMSO by Prestoblue assay; type: functional, cell-based; in short: as §5
Homo sapiens [29] = species on record: Homo sapiens; assay: Cytotoxicity against human GIN28 cells assessed as reduction in cell viability at 5 ug/ml measured after 48 hrs using compound dissolved in DMSO by Prestoblue assay; type: functional, cell-based; in short: as §5
Homo sapiens [30] = species on record: Homo sapiens; assay: Cytotoxicity against human GCE28 cells assessed as reduction in cell viability at 5 ug/ml measured after 48 hrs using compound dissolved in DMSO by Prestoblue assay; type: functional, cell-based; in short: as §5
Homo sapiens [31] = species on record: Homo sapiens; assay: Cytotoxicity against human GIN8 cells assessed as reduction in cell viability at 5 ug/ml measured after 48 hrs using Pluronic-F68-formulated compound by Prestoblue assay; type: functional, cell-based; in short: as §5
[32] = Apparent water solubility of the compound in PBS formulated with 900 ug/ml of polymer Pluronic F-68 at 100 ug/ml by UV-Visible spectral analysis; type: physicochemical; conditions: buffer
[33] = Apparent water solubility of the compound in PBS formulated with 900 ug/ml polymer Tween 80 at 100 ug/ml by UV-Visible spectral analysis; type: physicochemical; conditions: buffer
[34] = Apparent water solubility of the compound in PBS formulated with 900 ug/ml polymer PVPVA at 100 ug/ml by UV-Visible spectral analysis; type: physicochemical; conditions: buffer
Homo sapiens [35] = species on record: Homo sapiens; assay: Cytotoxicity against human GIN28 cells assessed as reduction in cell viability at 5 ug/ml measured after 48 hrs using Pluronic-F68-formulated compound by Prestoblue assay; type: functional, cell-based; in short: as §5
Homo sapiens [36] = species on record: Homo sapiens; assay: Cytotoxicity against human GCE28 cells assessed as reduction in cell viability at 5 ug/ml measured after 48 hrs using Pluronic-F68-formulated compound by Prestoblue assay; type: functional, cell-based; in short: as §5
Homo sapiens [37] = species on record: Homo sapiens; assay: Cytotoxicity against human GIN8 cells assessed as reduction in cell viability at 5 ug/ml measured after 48 hrs using Tween 80-formulated compound by Prestoblue assay; type: functional, cell-based; in short: as §5
Homo sapiens [38] = species on record: Homo sapiens; assay: Cytotoxicity against human GIN28 cells assessed as reduction in cell viability at 5 ug/ml measured after 48 hrs using Tween 80-formulated compound by Prestoblue assay; type: functional, cell-based; in short: as §5
Homo sapiens [39] = species on record: Homo sapiens; assay: Cytotoxicity against human GCE28 cells assessed as reduction in cell viability at 5 ug/ml measured after 48 hrs using Tween 80-formulated compound by Prestoblue assay; type: functional, cell-based; in short: as §5
Homo sapiens [40] = species on record: Homo sapiens; assay: Cytotoxicity against human GIN8 cells assessed as reduction in cell viability at 5 ug/ml measured after 48 hrs using PVPVA-formulated compound by Prestoblue assay; type: functional, cell-based; in short: as §5
Homo sapiens [41] = species on record: Homo sapiens; assay: Cytotoxicity against human GIN28 cells assessed as reduction in cell viability at 5 ug/ml measured after 48 hrs using PVPVA-formulated compound by Prestoblue assay; type: functional, cell-based; in short: as §5
Homo sapiens [42] = species on record: Homo sapiens; assay: Cytotoxicity against human GCE28 cells assessed as reduction in cell viability at 5 ug/ml measured after 48 hrs using PVPVA-formulated compound by Prestoblue assay; type: functional, cell-based; in short: as §5

ClC(Cn1ncc2c(Nc3cccc(Br)c3)nc(SCCN3CCOCC3)nc21)c1ccccc1 (configuration not stated)
IC50 [1]: 11.2 µM | IC50 [2]: 7.7 µM | IC50 [3]: 7.2 µM | Activity (Homo sapiens [4]): Active | Activity (Homo sapiens [5]): Active | Activity (Homo sapiens [6]): Active | Activity (Homo sapiens [7]): Active | Activity (Homo sapiens [8]): Active | Activity (Homo sapiens [9]): Active | Activity (Homo sapiens [10]): Active | Activity (Homo sapiens [11]): Active | Activity (Homo sapiens [12]): Active | Activity (Homo sapiens [13]): Active | Activity (Homo sapiens [14]): Active | Activity (Homo sapiens [15]): Active | Activity (Homo sapiens [16]): inactive | Activity (Homo sapiens [17]): inactive | Activity (Homo sapiens [18]): inactive | CI [19]: 0.53 | CI [20]: 0.76 | CI [21]: 0.88 | CI [22]: 0.99 | CI [23]: 0.9 | CI [24]: 0.97 | Activity (Homo sapiens [25]): inactive | Activity (Homo sapiens [26]): inactive | Activity (Homo sapiens [27]): inactive | Activity (Homo sapiens [28]): Active | Activity (Homo sapiens [29]): Active | Activity (Homo sapiens [30]): Active | Activity (Homo sapiens [31]): Active | solubility [32]: Soluble | solubility [33]: Soluble | solubility [34]: Soluble | Activity (Homo sapiens [35]): Active | Activity (Homo sapiens [36]): Active | Activity (Homo sapiens [37]): Active | Activity (Homo sapiens [38]): Active | Activity (Homo sapiens [39]): Active | Activity (Homo sapiens [40]): Active | Activity (Homo sapiens [41]): Active | Activity (Homo sapiens [42]): Active
